Shown are actives, neighbours in structure and some others; about 2% of the full set was active somewhere.
DENV2 CPE rescue: protects cells from dengue virus 2 cytopathic effect; DENV2-infected cells, cytopathic effect rescue, plate reader; CPE inhibition, % at 9.99 µM; 1.7% of 350,000 active; in the data active = CPE inhibition above about 20%, passing the limit was not always enough; tested in BHK-21 cells;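 note: 0% = median of neutral control wells and 100% = median of positive control wells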
Xi reactivation: reactivates the inactive X chromosome in mouse fibroblasts; AID 743238; XiGFP mouse fibroblasts, % GFP-positive cells imaging, 3 d; cells co-treated with 5-aza-dC sensitizer; scaled so ellipticine positive control = 100%; activation, % at 7.58 µM; 0.055% of 360,000 active;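 active = mean normalized replicate activation at least 10% and every replicate at or above 10%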;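 note: 0% = median of on-plate neutral control wells and 100% = ellipticine 6 µM median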
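Material: XiGFP fibroblasts, SV40-immortalized; Buffer or medium: DMEM containing 5-aza-dC; Compound dosing: single point; Times: 3 days compound exposure.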
Casp6 inh: caspase-6 (human) enzyme inhibition; purified caspase-6, Z-VEID-R110 cleavage fluorescence; inhibition, % at 12.5 µM; 0.53% of 350,000 active; AID 686996;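 active = mean inhibition across replicates at least about 35%, with every replicate also reaching that limit, limit read from the data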;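 note: 0% = median of neutral control wells and 100% = no fluorescence left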
Target sequence (P55212 24-179 limits assumed): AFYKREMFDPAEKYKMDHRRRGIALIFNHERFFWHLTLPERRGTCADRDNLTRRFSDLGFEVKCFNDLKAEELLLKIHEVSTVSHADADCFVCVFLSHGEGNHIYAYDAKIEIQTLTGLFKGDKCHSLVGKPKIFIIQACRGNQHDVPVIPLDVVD
Target sequence (P55212 194-293 limits assumed): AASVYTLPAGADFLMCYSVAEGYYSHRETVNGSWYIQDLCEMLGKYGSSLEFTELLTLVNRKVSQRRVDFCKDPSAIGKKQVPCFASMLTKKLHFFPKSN
CaV13 ICDI inh: Disruptors of the CACNA1D IQ motif to Ca2+-dependent inactivation inhibitor domain association, primary screening, Förster resonance energy transfer in intact living …; 0.098% of 340,000 active; HEK cells, CFP/YFP FRET ICDI-IQ, plate reader, 10 min; percent FRET-ratio fall versus neutral wells; inhibition, % at 12.3 µM;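 active = mean replicate inhibition of at least 30% and at least 1% of replicates passing that level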;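 note: 0% = median of the neutral control wells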
FN deposit inh: fibronectin deposition inhibition | AH1F fibroblasts, Alexa488-fibronectin deposition fluorescence, overnight | inhibition, % at 12.6 µM | 0.086% of 350,000 active;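 active = mean inhibition across replicates of 30% or more, regardless of how many single replicates reach that level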;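 note: positive control wells lacked labelled fibronectin entirely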
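Assay system: AH1F fibroblasts assembling fluorescent fibronectin matrix; Amount: 10000 AH1F cells per well; Buffer or medium: DMEM, 2% serum; Probe or stimulus: Alexa488-fibronectin, 24 nM final in well; Doses: single compound dose, delivered by pin transfer; Incubation: 1 h adhesion, overnight exposure; Measured by: fluorescence 485/525 nm; Read-out: fibronectin deposition inhibition.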
* hit, by the source's call.

O=C1C=CC(=O)N1c1ccccc1N1C(=O)C=CC1=O was read as DENV2 CPE rescue 2, Xi reactivation 0, Casp6 inh -2, CaV13 ICDI inh -5 and FN deposit inh 40*.
C[C@H]1CN([C@@H](C)CO)C(=O)c2cc(NC(=O)C3CC3)ccc2O[C@H]1CN(C)Cc1ccc(C(F)(F)F)cc1 was read as DENV2 CPE rescue 27*, Xi reactivation 0 and Casp6 inh 1.
For CN(C)C(=O)[C@H]1[C@H](CO)[C@H]2Cn3c(ccc(C4=CCCC4)c3=O)[C@H]2N1Cc1ccc2c(c1)OCO2 the results were DENV2 CPE rescue -2, Xi reactivation 0 and Casp6 inh 2.
Screening C[C@@H]1CCCCO[C@H](CN(C)C(=O)Nc2ccc3c(c2)OCO3)[C@H](C)CN([C@H](C)CO)C(=O)c2cc(NC(=O)Cc3ccccc3)ccc2O1 returned DENV2 CPE rescue -3 and Xi reactivation -1.
For COc1cccc(-c2ccc3n(c2=O)C[C@H]2[C@H](CO)[C@@H](C(=O)N(C)C)N(C(=O)C4CC4)[C@@H]32)c1 the results were DENV2 CPE rescue -1, Xi reactivation 0 and Casp6 inh -1.
For CCN(CC)CCCC(C)Nc1nccc2c(Cl)cccc12 (stereo not drawn) the results were DENV2 CPE rescue 49*, Xi reactivation 0, Casp6 inh -28, CaV13 ICDI inh -6 and FN deposit inh 2.
For C[C@H]1CCCCO[C@@H](CN(C)C(=O)Nc2ccc3c(c2)OCO3)[C@@H](C)CN([C@@H](C)CO)C(=O)c2cc(NC(=O)NC3CCCCC3)ccc2O1 the results were DENV2 CPE rescue 48* and Xi reactivation 0.
Screening Cc1c(Cl)cccc1NC(=O)CNC(=O)C1CC(=O)N(C2CCCC2)C1 (stereo not drawn) returned DENV2 CPE rescue 88*, Xi reactivation 0, Casp6 inh -9, CaV13 ICDI inh -7 and FN deposit inh -2.
Screening C[C@@H]1CN([C@@H](C)CO)C(=O)Cc2cc(NC(=O)Cc3ccccc3)ccc2O[C@H]1CN(C)Cc1ccc(Cl)c(Cl)c1 returned DENV2 CPE rescue 26*, Xi reactivation 0 and Casp6 inh 0.
N#C[C@@H]1[C@@H](c2ccc(C#Cc3ccc(F)cc3)cc2)[C@H](CO)N1C(=O)C1CCCC1 was read as DENV2 CPE rescue 23*, Xi reactivation 0, Casp6 inh 1 and FN deposit inh -6.
Screening C[C@H]1CN([C@@H](C)CO)C(=O)c2cc(NC(=O)c3ccncc3)ccc2O[C@@H]1CN(C)C(=O)NC1CCCCC1 returned DENV2 CPE rescue 5, Xi reactivation -1 and Casp6 inh -2.
For CSc1ccc(/C=C(\C(=O)O)c2ccc(S(=O)(=O)N3CCCC3)s2)cc1 the results were DENV2 CPE rescue -13, Xi reactivation 0, Casp6 inh 46*, CaV13 ICDI inh -14 and FN deposit inh -2.
Screening COc1ccc(NC(=O)N(C)C[C@H]2Oc3c(NS(=O)(=O)c4cn(C)cn4)cccc3C(=O)N([C@H](C)CO)C[C@H]2C)cc1 returned DENV2 CPE rescue 0, Xi reactivation 3 and Casp6 inh -2.
CCCC(=O)Nc1ccc2c(c1)C(=O)N(C)[C@@H]1CC[C@@H](CC(=O)Nc3cn(C)nc3C)O[C@H]1CO2 was read as DENV2 CPE rescue 10, Xi reactivation 0, Casp6 inh 0 and FN deposit inh 6.
Screening CC(C)NC(=O)N(C)C[C@H]1Oc2cc(Br)ccc2S(=O)(=O)N([C@@H](C)CO)C[C@@H]1C returned DENV2 CPE rescue 2, Xi reactivation 0, Casp6 inh -2 and FN deposit inh 2.
For COc1cccc(N2CC(C(=O)Nc3ccc(C(=O)OC(C)C)cc3)CC2=O)c1 (stereo not drawn) the results were Casp6 inh 1 and CaV13 ICDI inh -5.
Screening COCC#Cc1ccc([C@H]2[C@H]3CN(C(=O)Nc4cc(F)ccc4F)CC(=O)N3[C@H]2CO)cc1 returned Xi reactivation 0.
For CCCN1C[C@H](C)[C@@H](OC)CN(C)C(=O)c2cc(NC(=O)c3ccc(F)cc3)ccc2OC[C@H]1C the results were DENV2 CPE rescue 47*, Xi reactivation 0, Casp6 inh 1 and FN deposit inh 3.
For C[C@H](CO)N1C[C@H](C)[C@H](CN(C)Cc2ccc3c(c2)OCO3)Oc2ccc(NS(=O)(=O)c3cccs3)cc2CC1=O the results were DENV2 CPE rescue -4, Xi reactivation 0 and Casp6 inh 0.
For O=C1CSC2=NC3(CO)Oc4ccccc4[C@H]([C@H]3CO)N12 the results were DENV2 CPE rescue 27* and Casp6 inh -1.
For COC(=O)C1(C(=O)OC)c2ncccc2N(S(=O)(=O)c2ccc(C)cc2)C1CC(=O)c1ccccc1 (stereo not drawn) the results were DENV2 CPE rescue 21*, Xi reactivation 0, Casp6 inh 5, CaV13 ICDI inh -4 and FN deposit inh 20.
For CC(C)CC#Cc1ccc([C@H]2[C@@H](CO)N3C(=O)CN(C(=O)c4cnccn4)C[C@@H]23)cc1 the results were DENV2 CPE rescue inconclusive, Xi reactivation 0 and Casp6 inh 3.
Screening C[C@@H]1CCCCO[C@H](CN(C)C(=O)Nc2ccc3c(c2)OCO3)[C@H](C)CN([C@H](C)CO)C(=O)c2cc(NC(=O)CCC(F)(F)F)ccc2O1 returned DENV2 CPE rescue -2, Xi reactivation -1 and Casp6 inh 2.
`C[C@H]1CN([C@@H](C)CO)C(=O)Cc2cc(NS(=O)(=O)c3ccc(Cl)cc3)ccc2O[C@H]1CN(C)C(=O)NC1CCCCC1` gave DENV2 CPE rescue 32*, Xi reactivation -1, Casp6 inh 1 and FN deposit inh -2.
Screening COCCNC(=O)C[C@H]1C[C@@H]2c3cc(NC(=O)Nc4ccc(OC)cc4)ccc3O[C@@H]2[C@H](CO)O1 returned DENV2 CPE rescue inconclusive, Xi reactivation 1, Casp6 inh 2 and FN deposit inh -34.
`CCC(C)[C@H]1CNC(=S)N1CCc1cc(C(F)(F)F)cc(C(F)(F)F)c1` (stereo partly drawn) gave DENV2 CPE rescue 81*, Xi reactivation 0, Casp6 inh 0, CaV13 ICDI inh -11 and FN deposit inh 6.
`COc1ccc2c3c([nH]c2c1)[C@H](CO)N(C(=O)C1CCCC1)CC31CN(S(C)(=O)=O)C1` gave DENV2 CPE rescue 14, Xi reactivation 0 and Casp6 inh 1.
C[C@@H]1CN([C@H](C)CO)C(=O)c2cccc(NS(=O)(=O)c3ccc(Cl)cc3)c2O[C@H]1CN(C)Cc1ccccc1 was read as DENV2 CPE rescue 25*, Xi reactivation 0 and Casp6 inh -2.
Screening CN1c2ccc(-c3ccccc3)cc2[C@@H]2[C@@H](CCN2C(=O)Cc2ccccn2)[C@@H]1CO returned DENV2 CPE rescue 22*, Xi reactivation 0, Casp6 inh -1 and FN deposit inh -16.

Assay outcomes deposited in PubChem BioAssay by Broad Institute.
